According to paper PMC5484535 (Bioorganic & medicinal chemistry, 2016):
One block for each molecule: values may come before it.

Tests used:
SW156 = assay: Anti-proliferation in SW156 renal cell carcinoma cells; assay type: cell-based; conditions: read-out: Cellular IC50s Kidney SW156
PANC-1 = assay: Anti-proliferation in PANC-1 pancreatic cancer cells; assay type: cell-based; conditions: Homo sapiens, PANC-1, read-out: Cellular IC50s Pancreas PANC-1
URMC6 = assay: Anti-proliferation in URMC6 renal cell carcinoma cells; assay type: cell-based; conditions: read-out: Cellular IC50s Kidney URMC6
[1] = test system: synovial fibroblasts from an RA patient (RA2159); assay: FGF-basic secretion by TNFα-activated RA synovial fibroblasts; assay type: cell-based, human; conditions: TNFα-activated SF
Procedure, shortened: (§1)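 Primary human RA synovial fibroblasts (lot RA2159) were seeded at 1000 cells/well, grown ~24 h, then starved overnight and ~4 h in 0.1% BSA. Pooled supernatants (duplicates) were diluted 1:3 for 48-analyte Luminex measurement and iMLR modeling.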

KRAS^G12D Ba/F3 cells = assay: Anti-proliferation in KRAS^G12D Ba/F3 cells; assay type: cell-based; conditions: 2 vs 8, 25 vs 26
H358 cells = assay: Anti-proliferation in H358 NSCLC cells; assay type: cell-based; conditions: 72 h, in words
Procedure, shortened: (§2)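 Cells seeded at 2000 cells/well and left 48 h before drug addition at varying doses. After 72 h incubation, viability was read by CellTiter-Glo luminescence. Growth-inhibition IC50 values were calculated from dose-response curves.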

[2] = test system: synovial fibroblasts from an RA patient (RA2159); assay: Cytokine secretion by activated RA synovial fibroblasts; assay type: cell-based, human; conditions: TNFα, IL-1α or Poly(I:C) activation
Procedure, shortened: as §1

H23 cells = assay: Anti-proliferation in H23 NSCLC cells; assay type: cell-based; conditions: 72 h, in words
Procedure, shortened: as §2

TAK1 [3] = molecular target: T1, TAK1 (Homo sapiens, UniProt O43318); assay: Competitive pulldown of TAK1 with biotinylated probe 27 in H358 and H23 cells; assay type: cell-based; conditions: 6 h, washout, lysate + 1 μM 27; for blocking of labeling of TAK1 by 27: 10 μM compound; for labeling of TAK1 by 27 after pre-treatment of cells: 1 μM compound; for effect on labeling of TAK1 by 27: 1 or 10 μM compound
T1 sequence (O43318 1-606): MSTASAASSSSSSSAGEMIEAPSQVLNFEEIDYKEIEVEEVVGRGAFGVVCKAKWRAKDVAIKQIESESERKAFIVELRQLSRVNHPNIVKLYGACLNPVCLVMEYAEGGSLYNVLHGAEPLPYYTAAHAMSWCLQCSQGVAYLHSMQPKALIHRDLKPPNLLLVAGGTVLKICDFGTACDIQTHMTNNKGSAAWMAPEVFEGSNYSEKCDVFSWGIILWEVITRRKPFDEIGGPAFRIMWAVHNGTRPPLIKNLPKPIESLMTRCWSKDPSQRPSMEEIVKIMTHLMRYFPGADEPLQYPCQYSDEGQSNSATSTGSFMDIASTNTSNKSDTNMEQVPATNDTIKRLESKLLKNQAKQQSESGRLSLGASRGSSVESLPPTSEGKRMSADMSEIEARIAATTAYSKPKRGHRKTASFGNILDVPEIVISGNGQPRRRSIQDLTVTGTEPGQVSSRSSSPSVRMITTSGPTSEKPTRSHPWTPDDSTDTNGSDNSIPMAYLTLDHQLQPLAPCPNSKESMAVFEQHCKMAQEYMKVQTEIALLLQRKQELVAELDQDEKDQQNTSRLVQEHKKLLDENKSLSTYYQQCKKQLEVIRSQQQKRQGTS
Procedure, shortened: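 H358 and H23 NSCLC cells (KRAS G12C) were exposed to test compound at 1 or 10 μM for 6 h. Drug medium was removed, and cells were rinsed twice with cold PBS and lysed in MPER buffer. Lysates were incubated overnight at 4 °C with 1 μM biotinylated probe and pulled down on streptavidin beads. Recovered TAK1 was detected by immunoblotting.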

[4] = test system: synovial fibroblasts from an RA patient (RA2159); conditions: TNFα but not IL-1α or Poly(I:C) ref 24; cited from earlier work
panel of 456 kinases = assay: KinomeScan ATP-site competition binding panel; conditions: 1 and 10 μM
MAP2K6 = molecular target: T2, MAP2K6 (Homo sapiens, UniProt P52564); assay: KiNativ live-cell profiling in SK-CO-1 cells; assay type: binding; conditions: read-out: Inhibition (%) MAP2K6
T2 sequence (P52564 1-334): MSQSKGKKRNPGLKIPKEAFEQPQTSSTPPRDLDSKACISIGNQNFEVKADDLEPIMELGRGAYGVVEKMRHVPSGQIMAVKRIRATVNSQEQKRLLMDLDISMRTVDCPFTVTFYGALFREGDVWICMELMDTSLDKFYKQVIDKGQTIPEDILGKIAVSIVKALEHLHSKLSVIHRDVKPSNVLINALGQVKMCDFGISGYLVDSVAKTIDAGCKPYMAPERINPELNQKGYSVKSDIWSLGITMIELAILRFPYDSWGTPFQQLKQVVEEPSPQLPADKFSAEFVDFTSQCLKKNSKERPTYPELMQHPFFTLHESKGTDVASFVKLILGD

[5] = test system: SW620, SK-CO-1, PANC-1, AsPc-1, SW156, URMC6; assay: Anti-proliferation across six colon, pancreas and kidney cancer lines; assay type: cell-based; conditions: read-out: IC50 values against all lines except PANC-1
ZAP70 = molecular target: T3, ZAP70 (Homo sapiens, UniProt P43403); assay: KiNativ live-cell profiling in SK-CO-1 cells; assay type: binding; conditions: read-out: Inhibition (%) ZAP70
T3 sequence (P43403 1-619): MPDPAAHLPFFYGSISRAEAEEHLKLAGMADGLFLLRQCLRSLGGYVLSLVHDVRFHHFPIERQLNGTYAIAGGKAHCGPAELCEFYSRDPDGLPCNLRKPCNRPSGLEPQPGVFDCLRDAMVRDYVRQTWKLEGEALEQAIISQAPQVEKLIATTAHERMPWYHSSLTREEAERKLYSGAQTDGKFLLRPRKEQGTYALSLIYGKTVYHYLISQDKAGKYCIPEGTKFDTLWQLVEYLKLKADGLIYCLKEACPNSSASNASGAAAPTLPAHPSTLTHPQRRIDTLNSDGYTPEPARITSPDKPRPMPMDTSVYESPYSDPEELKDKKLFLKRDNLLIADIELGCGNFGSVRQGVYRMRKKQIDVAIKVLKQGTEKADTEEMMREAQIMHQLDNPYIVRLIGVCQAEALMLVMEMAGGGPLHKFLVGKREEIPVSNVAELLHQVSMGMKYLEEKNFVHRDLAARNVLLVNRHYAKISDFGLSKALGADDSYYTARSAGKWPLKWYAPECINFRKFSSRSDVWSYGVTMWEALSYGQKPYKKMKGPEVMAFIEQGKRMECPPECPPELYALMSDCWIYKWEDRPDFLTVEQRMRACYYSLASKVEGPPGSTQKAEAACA

ARAF = molecular target: T4, ARAF (Homo sapiens, UniProt P10398); assay: KiNativ live-cell profiling in SK-CO-1 cells; assay type: binding; conditions: read-out: Inhibition (%) ARAF
T4 sequence (P10398 1-606): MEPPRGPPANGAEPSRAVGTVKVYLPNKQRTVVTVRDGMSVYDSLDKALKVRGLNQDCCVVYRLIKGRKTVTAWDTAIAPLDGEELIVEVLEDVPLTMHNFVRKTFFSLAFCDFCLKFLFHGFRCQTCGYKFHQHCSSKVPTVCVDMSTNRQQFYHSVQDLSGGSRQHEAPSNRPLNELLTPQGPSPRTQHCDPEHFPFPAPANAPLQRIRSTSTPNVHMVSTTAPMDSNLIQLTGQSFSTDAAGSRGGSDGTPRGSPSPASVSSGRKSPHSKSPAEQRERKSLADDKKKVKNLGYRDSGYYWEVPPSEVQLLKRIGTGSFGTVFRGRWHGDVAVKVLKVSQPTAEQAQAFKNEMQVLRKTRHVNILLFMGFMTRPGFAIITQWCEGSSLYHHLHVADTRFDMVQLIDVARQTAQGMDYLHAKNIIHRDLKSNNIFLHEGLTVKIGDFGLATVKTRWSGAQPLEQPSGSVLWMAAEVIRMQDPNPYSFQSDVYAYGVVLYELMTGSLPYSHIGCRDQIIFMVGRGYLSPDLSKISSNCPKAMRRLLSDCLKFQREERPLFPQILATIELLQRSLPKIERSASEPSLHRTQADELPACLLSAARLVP

TAK1 [6] = molecular target: T1, TAK1; assay: KiNativ live-cell profiling in SK-CO-1 cells; assay type: binding; conditions: 1 μM
MAP2K5 = molecular target: T5, MAP2K5 (Homo sapiens, UniProt Q13163); assay: KiNativ live-cell profiling in SK-CO-1 cells; assay type: binding; conditions: read-out: Inhibition (%) MAP2K5
T5 sequence (Q13163 1-448): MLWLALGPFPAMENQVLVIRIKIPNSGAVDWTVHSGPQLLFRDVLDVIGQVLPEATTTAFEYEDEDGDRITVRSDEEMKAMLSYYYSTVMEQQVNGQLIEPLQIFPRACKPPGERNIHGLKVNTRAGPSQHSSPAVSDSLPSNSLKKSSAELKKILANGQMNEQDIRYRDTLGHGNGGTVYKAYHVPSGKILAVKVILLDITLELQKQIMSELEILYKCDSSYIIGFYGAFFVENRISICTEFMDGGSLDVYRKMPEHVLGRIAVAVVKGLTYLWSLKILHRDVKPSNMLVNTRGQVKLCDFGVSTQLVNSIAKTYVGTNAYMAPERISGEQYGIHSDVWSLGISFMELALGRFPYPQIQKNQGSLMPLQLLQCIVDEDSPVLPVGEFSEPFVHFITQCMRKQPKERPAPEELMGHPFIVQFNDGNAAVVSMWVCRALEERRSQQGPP

IC50 (SW156): > 100 µM
IC50 (PANC-1): > 100 µM
IC50 (URMC6): > 100 µM
Structure (SMILES): Cn1cnc2c(F)c(Nc3ccc(Br)cc3Cl)c(C(=O)NOCCO)cc21 [AZD]

IC50 (PANC-1): > 100 µM
IC50 (URMC6): > 100 µM
Structure (SMILES): CC(C)Nc1cc(-c2c[nH]c(C(=O)N[C@H](CO)c3cccc(Cl)c3)c2)c(Cl)cn1 [BVD]

potentiation of FGF-basic secretion induced by TNFα [1]: potentiated FGF-basic secretion
blocking of labeling of TAK1 by 27 (TAK1 [3]): only partially blocked labeling of TAK1
Structure (SMILES): C=CC(=O)Nc1ccccc1Oc1nc(Nc2ccc(N3CCN(C)CC3)cc2)ncc1Cl [Compound 2]
fold more potent than non-covalent counterpart against KRAS^G12D Ba/F3 cells (KRAS^G12D Ba/F3 cells): approximately 6 fold
anti-proliferative effect, H358 (H358 cells): potent against both lines at very low concentrations
normalization of induced cytokine secretion ([2]; 3 μM): normalized cytokine secretion
anti-proliferative effect, H23 (H23 cells): potent against both lines at very low concentrations

labeling of TAK1 by 27 after pre-treatment of cells (TAK1 [3]): did not label TAK1
Structure (SMILES): COc1cc(O)c2c(c1)/C=C/C[C@H](O)[C@H](O)C(=O)/C=C\C[C@H](C)OC2=O [Compound 5Z7, 5Z-7-oxozeaenol, reference compound]
normalization of induced cytokine secretion ([2]; 0.6 μM): fully normalizing induced cytokine secretion
secretion of FGF-basic in SF activated by TNFα [4]: elevated secretion of fibroblast growth factor-basic
KinomeScan inhibition score (panel of 456 kinases): strong inhibition score against many kinases other than TAK1

potentiation of FGF-basic secretion induced by TNFα [1]: potentiated FGF-basic secretion
inhibition at 1 µM (MAP2K6): -43.1%
IC50 [5]: 0.029 to 0.083 µM
inhibition at 1 µM (ZAP70): -26.6%
labeling of TAK1 by 27 after pre-treatment of cells (TAK1 [3]): did not label TAK1
Structure (SMILES): C=CC(=O)Nc1ccccc1Nc1nc(Nc2ccc(N3CCN(C)CC3)cc2)ncc1Cl [Compound 5]
anti-proliferative effect, H358 (H358 cells): potent against both lines at very low concentrations
normalization of induced cytokine secretion ([2]; 0.6 μM): fully normalizing induced cytokine secretion
anti-proliferative effect, H23 (H23 cells): potent against both lines at very low concentrations

effect on labeling of TAK1 by 27 (TAK1 [3]): did not have a measurable effect
Structure (SMILES): CCC(=O)Nc1ccccc1Oc1nc(Nc2ccc(N3CCN(C)CC3)cc2)ncc1Cl [Compound 8]
normalization of induced cytokine secretion ([2]; 3 μM): virtually inactive

effect on labeling of TAK1 by 27 (TAK1 [3]): did not have a measurable effect
Structure (SMILES): CCC(=O)Nc1ccccc1Nc1nc(Nc2ccc(N3CCN(C)CC3)cc2)ncc1Cl [Compound 9]

blocking of labeling of TAK1 by 27 (TAK1 [3]): only partially blocked labeling of TAK1
Structure (SMILES): CN1CCN(c2ccc(Nc3ncc(Cl)c(Nc4ccccc4NC(=O)CCl)n3)cc2)CC1 [Compound 10]
anti-proliferative effect, H358 (H358 cells): potent against both lines at very low concentrations
anti-proliferative effect, H23 (H23 cells): potent against both lines at very low concentrations

blocking of labeling of TAK1 by 27 (TAK1 [3]): only partially blocked labeling of TAK1
Structure (SMILES): C=CC(=O)Oc1ccccc1Nc1nc(Nc2cccc(N3CCOCC3)c2)ncc1Cl [Compound 20]

blocking of labeling of TAK1 by 27 (TAK1 [3]): only partially blocked labeling of TAK1
Structure (SMILES): C=CC(=O)Nc1ccccc1Oc1nc(Nc2cnn(C(F)F)c2)ncc1Cl [Compound 23]

inhibition at 1 µM (MAP2K6): -21.6%
inhibition at 1 µM (ARAF): -15.8%
binding to TAK1 in KiNativ assay (TAK1 [6]): could not detect binding to TAK1
inhibition at 1 µM (MAP2K5): -59.6%
blocking of labeling of TAK1 by 27 (TAK1 [3]): only partially blocked labeling of TAK1
Structure (SMILES): C=CC(=O)Nc1ccccc1Oc1nc(Nc2cnn(CCOC)c2)ncc1Cl [Compound 25]
normalization of induced cytokine secretion ([2]; 3 μM): normalized cytokine secretion

IC50 (SW156): > 100 µM
IC50 (PANC-1): > 100 µM
effect on labeling of TAK1 by 27 (TAK1 [3]): did not have a measurable effect
Structure (SMILES): CCC(=O)Nc1ccccc1Oc1nc(Nc2cnn(CCOC)c2)ncc1Cl [Compound 26]
normalization of induced cytokine secretion ([2]; 3 μM): virtually inactive

effect on labeling of TAK1 by 27 (TAK1 [3]): inhibited TAK1 in an irreversible manner
Structure (SMILES): CCN1CCN(Cc2ccc(NC(=O)c3ccc(C)c(Oc4ccnc5[nH]ccc45)c3)cc2C(F)(F)F)CC1 [NG25, reference compound]
anti-proliferative effect, H358 (H358 cells): insufficient to block proliferation at concentrations lower than 5 μM
normalization of induced cytokine secretion ([2]; 3 μM): normalized cytokine secretion
anti-proliferative effect, H23 (H23 cells): insufficient to block proliferation at concentrations lower than 5 μM
